Results from ChEMBL document CHEMBL4311987, “Discovery of novel allosteric site and covalent inhibitors of FBPase with potent hypoglycemic effects” (Eur J Med Chem, 2019).

Key:
[1] = species: Homo sapiens; test: Selectivity index, ratio of IC50 for human FBPase N125A mutant expressed in Escherichia coli BL21 (DE3) to IC50 for human FBPase expressed in Escherichia coli BL21 (DE3)
In short: (§1)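 IC50 values for each FBPase point mutant and for wild-type human FBPase came from the same malachite-green assay. The index is mutant IC50 divided by wild-type IC50.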

[2] = target: T1, Fructose-1,6-bisphosphatase 1 (Homo sapiens, UniProt P09467); test: Inhibition of human FBPase expressed in Escherichia coli BL21 (DE3) using FBP as substrate incubated for 5 mins by malachite green dye based spectrophotometry
T1 sequence (P09467 whole entry): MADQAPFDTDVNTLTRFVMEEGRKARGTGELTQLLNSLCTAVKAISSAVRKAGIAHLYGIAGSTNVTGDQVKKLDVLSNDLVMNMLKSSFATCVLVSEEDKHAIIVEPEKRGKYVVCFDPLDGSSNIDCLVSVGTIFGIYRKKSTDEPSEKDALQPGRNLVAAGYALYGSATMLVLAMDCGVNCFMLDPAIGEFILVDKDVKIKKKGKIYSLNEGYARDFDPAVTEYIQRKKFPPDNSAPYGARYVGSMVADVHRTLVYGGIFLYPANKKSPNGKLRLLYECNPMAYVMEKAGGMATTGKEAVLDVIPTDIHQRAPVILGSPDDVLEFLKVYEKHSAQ

[3] = species: Homo sapiens; test: Selectivity index, ratio of IC50 for human FBPase C38S mutant expressed in Escherichia coli BL21 (DE3) to IC50 for human FBPase expressed in Escherichia coli BL21 (DE3); in short: as §1
[4] = species: Homo sapiens; test: Selectivity index, ratio of IC50 for human FBPase C92S mutant expressed in Escherichia coli BL21 (DE3) to IC50 for human FBPase expressed in Escherichia coli BL21 (DE3); in short: as §1
[5] = species: Homo sapiens; test: Selectivity index, ratio of IC50 for human FBPase C116S mutant expressed in Escherichia coli BL21 (DE3) to IC50 for human FBPase expressed in Escherichia coli BL21 (DE3); in short: as §1
[6] = species: Homo sapiens; test: Selectivity index, ratio of IC50 for human FBPase C128S mutant expressed in Escherichia coli BL21 (DE3) to IC50 for human FBPase expressed in Escherichia coli BL21 (DE3); in short: as §1
[7] = species: Homo sapiens; test: Selectivity index, ratio of IC50 for human FBPase C179S mutant expressed in Escherichia coli BL21 (DE3) to IC50 for human FBPase expressed in Escherichia coli BL21 (DE3); in short: as §1
[8] = species: Homo sapiens; test: Selectivity index, ratio of IC50 for human FBPase C183S mutant expressed in Escherichia coli BL21 (DE3) to IC50 for human FBPase expressed in Escherichia coli BL21 (DE3); in short: as §1
[9] = species: Homo sapiens; test: Selectivity index, ratio of IC50 for human FBPase C281S mutant expressed in Escherichia coli BL21 (DE3) to IC50 for human FBPase expressed in Escherichia coli BL21 (DE3); in short: as §1
[10] = species: Homo sapiens; test: Selectivity index, ratio of IC50 for human FBPase S124A mutant expressed in Escherichia coli BL21 (DE3) to IC50 for human FBPase expressed in Escherichia coli BL21 (DE3); in short: as §1
[11] = species: Homo sapiens; test: Selectivity index, ratio of IC50 for human FBPase R243A mutant expressed in Escherichia coli BL21 (DE3) to IC50 for human FBPase expressed in Escherichia coli BL21 (DE3); in short: as §1
[12] = species: Homo sapiens; test: Selectivity index, ratio of IC50 for human FBPase R254A mutant expressed in Escherichia coli BL21 (DE3) to IC50 for human FBPase expressed in Escherichia coli BL21 (DE3); in short: as §1
[13] = species: Homo sapiens; test: Selectivity index, ratio of IC50 for human FBPase Y258A mutant expressed in Escherichia coli BL21 (DE3) to IC50 for human FBPase expressed in Escherichia coli BL21 (DE3); in short: as §1
[14] = target: Fructose-1,6-bisphosphatase 1 (Homo sapiens, UniProt P09467, C129S); test: Inhibition of human FBPase C128S mutant expressed in Escherichia coli BL21 (DE3) using FBP as substrate incubated for 5 mins by malachite green dye based spectrophotometry
In short: (§2)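 Recombinant human FBPase (wild type or point mutants) was expressed in E. coli BL21 (DE3), purified and stored in 50% glycerol at -20 °C. Reactions ran 5 min at 37 °C, and released phosphate was read by malachite green.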

[15] = target: Fructose-1,6-bisphosphatase 1 (Homo sapiens, UniProt P09467, C39S); test: Inhibition of human FBPase C38S mutant expressed in Escherichia coli BL21 (DE3) using FBP as substrate incubated for 5 mins by malachite green dye based spectrophotometry; in short: as §2
[16] = target: Fructose-1,6-bisphosphatase 1 (Homo sapiens, UniProt P09467, C93S); test: Inhibition of human FBPase C92S mutant expressed in Escherichia coli BL21 (DE3) using FBP as substrate incubated for 5 mins by malachite green dye based spectrophotometry; in short: as §2
[17] = target: Fructose-1,6-bisphosphatase 1 (Homo sapiens, UniProt P09467, C117S); test: Inhibition of human FBPase C116S mutant expressed in Escherichia coli BL21 (DE3) using FBP as substrate incubated for 5 mins by malachite green dye based spectrophotometry; in short: as §2
[18] = target: Fructose-1,6-bisphosphatase 1 (Homo sapiens, UniProt P09467, C180S); test: Inhibition of human FBPase C179S mutant expressed in Escherichia coli BL21 (DE3) using FBP as substrate incubated for 5 mins by malachite green dye based spectrophotometry; in short: as §2
[19] = target: Fructose-1,6-bisphosphatase 1 (Homo sapiens, UniProt P09467, C184S); test: Inhibition of human FBPase C183S mutant expressed in Escherichia coli BL21 (DE3) using FBP as substrate incubated for 5 mins by malachite green dye based spectrophotometry; in short: as §2
[20] = target: Fructose-1,6-bisphosphatase 1 (Homo sapiens, UniProt P09467, C282S); test: Inhibition of human FBPase C281S mutant expressed in Escherichia coli BL21 (DE3) using FBP as substrate incubated for 5 mins by malachite green dye based spectrophotometry; in short: as §2
[21] = target: Fructose-1,6-bisphosphatase 1 (Homo sapiens, UniProt P09467, S125A); test: Inhibition of human FBPase S124A mutant expressed in Escherichia coli BL21 (DE3) using FBP as substrate incubated for 5 mins by malachite green dye based spectrophotometry; in short: as §2
[22] = target: Fructose-1,6-bisphosphatase 1 (Homo sapiens, UniProt P09467, N126A); test: Inhibition of human FBPase N125A mutant expressed in Escherichia coli BL21 (DE3) using FBP as substrate incubated for 5 mins by malachite green dye based spectrophotometry; in short: as §2
[23] = target: Fructose-1,6-bisphosphatase 1 (Homo sapiens, UniProt P09467, R244A); test: Inhibition of human FBPase R243A mutant expressed in Escherichia coli BL21 (DE3) using FBP as substrate incubated for 5 mins by malachite green dye based spectrophotometry; in short: as §2
[24] = target: Fructose-1,6-bisphosphatase 1 (Homo sapiens, UniProt P09467, R255A); test: Inhibition of human FBPase R254A mutant expressed in Escherichia coli BL21 (DE3) using FBP as substrate incubated for 5 mins by malachite green dye based spectrophotometry; in short: as §2
Fructose-1,6-bisphosphatase 1 (Homo sapiens, UniProt P09467, R255A), sequence (P09467 2-338 R255A limits assumed): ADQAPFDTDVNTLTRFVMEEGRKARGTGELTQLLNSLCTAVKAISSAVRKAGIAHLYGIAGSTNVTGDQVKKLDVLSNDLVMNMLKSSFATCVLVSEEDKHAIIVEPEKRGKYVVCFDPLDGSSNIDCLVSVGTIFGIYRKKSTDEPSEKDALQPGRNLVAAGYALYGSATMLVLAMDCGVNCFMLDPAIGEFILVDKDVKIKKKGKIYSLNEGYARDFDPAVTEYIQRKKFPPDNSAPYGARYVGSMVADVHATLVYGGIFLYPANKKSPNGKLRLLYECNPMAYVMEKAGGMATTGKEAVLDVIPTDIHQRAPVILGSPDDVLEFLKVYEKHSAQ

Fructose-1,6-bisphosphatase 1 (Homo sapiens, UniProt P09467, C180S), sequence (P09467 2-338 C180S limits assumed): as the sequence (P09467 2-338 R255A limits assumed) above, with C179S, A254R counted along it
Fructose-1,6-bisphosphatase 1 (Homo sapiens, UniProt P09467, C282S), sequence (P09467 2-338 C282S limits assumed): as the sequence (P09467 2-338 R255A limits assumed) above, with A254R, C281S counted along it
Fructose-1,6-bisphosphatase 1 (Homo sapiens, UniProt P09467, R244A), sequence (P09467 2-338 R244A limits assumed): as the sequence (P09467 2-338 R255A limits assumed) above, with R243A, A254R counted along it
Fructose-1,6-bisphosphatase 1 (Homo sapiens, UniProt P09467, C117S), sequence (P09467 2-338 C117S limits assumed): as the sequence (P09467 2-338 R255A limits assumed) above, with C116S, A254R counted along it
Fructose-1,6-bisphosphatase 1 (Homo sapiens, UniProt P09467, C184S), sequence (P09467 2-338 C184S limits assumed): as the sequence (P09467 2-338 R255A limits assumed) above, with C183S, A254R counted along it
Fructose-1,6-bisphosphatase 1 (Homo sapiens, UniProt P09467, C129S), sequence (P09467 2-338 C129S limits assumed): as the sequence (P09467 2-338 R255A limits assumed) above, with C128S, A254R counted along it
Fructose-1,6-bisphosphatase 1 (Homo sapiens, UniProt P09467, C39S), sequence (P09467 2-338 C39S limits assumed): as the sequence (P09467 2-338 R255A limits assumed) above, with C38S, A254R counted along it
Fructose-1,6-bisphosphatase 1 (Homo sapiens, UniProt P09467, C93S), sequence (P09467 2-338 C93S limits assumed): as the sequence (P09467 2-338 R255A limits assumed) above, with C92S, A254R counted along it
Fructose-1,6-bisphosphatase 1 (Homo sapiens, UniProt P09467, N126A), sequence (P09467 2-338 N126A limits assumed): as the sequence (P09467 2-338 R255A limits assumed) above, with N125A, A254R counted along it
Fructose-1,6-bisphosphatase 1 (Homo sapiens, UniProt P09467, S125A), sequence (P09467 2-338 S125A limits assumed): as the sequence (P09467 2-338 R255A limits assumed) above, with S124A, A254R counted along it

SMILES	Ratio IC50 [1]	IC50 [2]	Ratio IC50 [3]	Ratio IC50 [4]	Ratio IC50 [5]	Ratio IC50 [6]	Ratio IC50 [7]	Ratio IC50 [8]	Ratio IC50 [9]	Ratio IC50 [10]	Ratio IC50 [11]	Ratio IC50 [12]	Ratio IC50 [13]	IC50 [14]	IC50 [15]	IC50 [16]	IC50 [17]	IC50 [18]	IC50 [19]	IC50 [20]	further results
O=[N+]([O-])/C=C/c1cccc(F)c1	> 625	320 nM	3.8	1.9	3.4	> 1010	2.8	2.8	7.2	37.8	6.9	26	19	> 350000 nM	1200 nM	620 nM	1100 nM	890 nM	920 nM	2300 nM	IC50 [21]: 12000 nM; IC50 [22]: > 200000 nM; IC50 [23]: 2200 nM; IC50 [24]: 8400 nM
CCOC(=O)C(C)(C)Oc1ccc(F)c(/C=C/[N+](=O)[O-])c1	492	610 nM	1	1	1.6	> 820	5.9	1.6	1.5	39	28	20	4.8	> 500000 nM	660 nM	640 nM	960 nM	3600 nM	970 nM	1300 nM	IC50 [21]: 24000 nM; IC50 [22]: > 300000 nM; IC50 [23]: 17000 nM; IC50 [24]: 12000 nM
N#Cc1ccc(/C=C/[N+](=O)[O-])cc1	> 556	360 nM	1.4	0.97	0.94	> 1000	1.2	1.2	1.7	3.8	1.9	10	4.2	> 350000 nM	490 nM	340 nM	330 nM	430 nM	440 nM	610 nM	IC50 [21]: 1400 nM; IC50 [22]: > 200000 nM; IC50 [23]: 680 nM; IC50 [24]: 3600 nM
